Paper PMC10520980 (European journal of medicinal chemistry, 2022)
Where two headings read alike, the source gives them in different places.

Experiments:
NTMT1 [1] = molecular target: T1, NTMT1 (Homo sapiens, UniProt Q9BV86); test: Degradation of NTMT1 in HCT116; type: cell-based; conditions: for fold less potent than degrader 1 (DC50): HCT116; for DC50: read-out: DC50, NTMT1 degradation, HCT116, 24 h, Western blot
T1 sequence (Q9BV86 1-223): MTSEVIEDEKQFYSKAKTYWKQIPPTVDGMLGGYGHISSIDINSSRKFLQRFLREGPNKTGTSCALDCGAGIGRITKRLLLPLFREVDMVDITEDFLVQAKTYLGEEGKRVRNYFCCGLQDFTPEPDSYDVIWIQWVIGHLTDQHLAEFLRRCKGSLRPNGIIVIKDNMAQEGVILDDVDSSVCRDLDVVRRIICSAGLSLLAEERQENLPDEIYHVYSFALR
Method in brief: (§1)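 Cells were seeded at 8×10^4 per well, grown 24 h, then treated with graded concentrations for 24 h or at 50 μM over a time course, with DMSO control. Lysis was in Tris pH 8.0/NaCl/NP-40/Triton buffer, followed by BCA. 20 μg protein was run on 10% SDS-PAGE with PVDF transfer. Membranes were probed with rabbit anti-NTMT1 and anti-β-actin overnight at 4 °C, then chemiluminescence. Densitometry was normalised to DMSO, and DC50 was derived from these values. Triplicates.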

NTMT1 [2] = molecular target: T1, NTMT1; test: Degradation of NTMT1 in HT29; type: cell-based; conditions: for DC50: read-out: DC50, NTMT1 degradation, HT29, 24 h, Western blot
Method in brief: as §1

NTMT1 [3] = molecular target: T1, NTMT1; conditions: read-out: cellular IC50; HCT116; cited from earlier work
NTMT1 [4] = molecular target: T1, NTMT1; conditions: read-out: cellular IC50; HT29; cited from earlier work
ntmt1 KO HCT116 cells = test: Cell proliferation assay; type: cell-based, human; conditions: ntmt1 KO HCT116, various concentrations, 72 h
HCT116 = test: Cytotoxicity, WST-8 assay, HCT116; type: cell-based, human; conditions: HCT116, up to 64 μM, 24 h
Method in brief: (§2)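 Cells were seeded at 5×10^3 per well and cultured 24 h. They were then exposed to a range of test compound concentrations or DMSO vehicle. A solution of 5 mM WST-8 plus 0.2 mM 1-methoxyphenazinium salt in 150 mM NaCl was added, followed by 3 h at 37 °C in 5% CO₂. Absorbance was read at 490 nm. Triplicates.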

HT29 = test: Cytotoxicity, WST-8 assay, HT29; type: cell-based, human; conditions: HT29, up to 64 μM, 24 h
Method in brief: as §2

NTMT2 = NTMT2 (Homo sapiens, UniProt Q5VVY1); test: Selectivity: NTMT2 protein level in HCT116 and HT29; type: cell-based; conditions: 24 h
Chain of NTMT2 (Q5VVY1 whole entry): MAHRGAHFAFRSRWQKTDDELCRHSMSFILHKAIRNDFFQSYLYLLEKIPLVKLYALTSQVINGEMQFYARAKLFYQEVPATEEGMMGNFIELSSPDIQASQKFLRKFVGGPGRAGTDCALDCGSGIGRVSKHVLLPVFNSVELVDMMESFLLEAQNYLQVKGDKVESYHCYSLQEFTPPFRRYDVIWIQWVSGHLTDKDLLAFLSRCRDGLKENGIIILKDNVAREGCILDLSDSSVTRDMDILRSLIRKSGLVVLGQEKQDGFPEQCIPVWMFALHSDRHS
Method in brief: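 HCT116 and HT29 cells were treated with a range of degrader concentrations for 24 h. Lysates were resolved by SDS-PAGE, and NTMT1, NTMT2 and β-actin band regions were cut from the same membrane. These were probed with rabbit anti-NTMT1, anti-NTMT2 and anti-actin, then goat anti-rabbit secondary and chemiluminescence. Triplicates.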

calreticulin (CALR) = test: CALR expression by Western blot; type: cell-based, human; conditions: HCT116, 25 μM, 24 h
Method in brief: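 HCT116 cells were treated at 25 μM for 24 h alongside the inhibitor comparator. Cells were lysed at 4 °C for 1 h in Tris pH 8.0/NaCl/NP-40/Triton X-100 buffer with protease inhibitor, and protein was quantified by BCA. 10 μg protein was run on 8% SDS-PAGE and transferred to PVDF. Blots were probed with rabbit anti-CALR and anti-β-actin, detected by chemiluminescence and quantified by densitometry. Triplicates.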

eGFP = test: Control with plasmid expressing only eGFP in HCT116; type: cell-based, human; conditions: HCT116, 100 μM, 24 h
[5] = molecular target: NTMT1-eGFP fusion protein (Homo sapiens, UniProt Q9BV86); test: NTMT1 degradation visualized by fluorescence; type: cell-based; conditions: HCT116, 100 μM, 24 h
Method in brief: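 HCT116 cells were seeded at 1.5×10^5 per well. After 12 h they were transfected with pEGFP-n1-NTMT1 or empty pEGFP-n1 using Lipofectamine 3000 in reduced-serum medium with 20% FBS, for 8 h. Cells recovered 24 h in complete medium, then received 100 μM degrader or DMSO for 24 h. The GFP fusion was imaged on an inverted fluorescence microscope.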

NTMT1 and NTMT2 = conditions: cited from earlier work

SMILES | fold less potent than degrader 1 (DC50) (NTMT1 [1]) [fold] | DC50 (NTMT1 [1]) [µM] | DC50 (NTMT1 [2]) [µM] | antiproliferative effect on ntmt1 KO cells (ntmt1 KO HCT116 cells) | cytotoxicity (cell viability, WST-8) (HCT116) | cytotoxicity (cell viability, WST-8) (HT29) | also measured
Cc1ncsc1-c1ccc(CNC(=O)[C@@H]2C[C@@H](O)CN2C(=O)[C@H](C(C)C)N2Cc3ccccc3C2=O)c(OCCOCCNC(=O)c2ccccc2NC(=O)[C@H](CCCCN)NC(=O)[C@@H]2CCCN2C(=O)Cc2cccc3ccccc23)c1 [degrader 2, (2S,4R)-N-(2-(2-(2-(2-((S)-6-amino-2-((S)-1-(2-(naphthalen-1-yl)acetyl)pyrrolidine-2-carboxamido)hexanamido)benzamido)ethoxy)ethoxy)-4-(4-methyl-thiazol-5-yl)benzyl)-4-hydroxy-1-((S)-3-methyl-2-(1-oxoisoindolin-2-yl)butanoyl)pyrrolidine-2-carboxamide] | ≥ 9 | 79.7 | 53.7 | – | – | – | –
NCCCC[C@H](NC(=O)[C@@H]1CCCN1C(=O)Cc1cccc2ccccc12)C(=O)Nc1ccccc1C(N)=O [DC541, (S)-N-((S)-6-amino-1-((2-carbamoylphenyl)amino)-1-oxohexan-2-yl)-1-(2-(naphthalen-1-yl)acetyl)pyrrolidine-2-carboxamide] | – | – | – | – | – | – | IC50 (NTMT1 [3]): > 100 µM; IC50 (NTMT1 [4]): ~30 µM
Cc1ncsc1-c1ccc(CNC(=O)[C@@H]2C[C@@H](O)CN2C(=O)[C@H](C(C)C)N2Cc3ccccc3C2=O)c(OCCOCCOCCOCCNC(=O)c2ccccc2NC(=O)[C@H](CCCCN)NC(=O)[C@@H]2CCCN2C(=O)Cc2cccc3ccccc23)c1 [degrader 3, (2S,4R)-N-(2-((1-(2-((S)-6-amino-2-((S)-1-(2-(naphthalen-1-yl)acetyl)pyrrolidine-2-carboxamido)hexanamido)phenyl)-1-oxo-5,8,11-trioxa-2-azatridecan-13-yl)oxy)-4-(4-methylthiazol-5-yl)benzyl)-4-hydroxy-1-((S)-3-methyl-2-(1-oxoisoindolin-2-yl)butanoyl)pyrrolidine-2-carboxamide] | ≥ 9 | 66.4 | 53.7 | – | – | – | –
Cc1ncsc1-c1ccc(CNC(=O)[C@@H]2C[C@H](O)CN2C(=O)[C@H](C(C)C)N2Cc3ccccc3C2=O)c(OCCNC(=O)c2ccccc2NC(=O)[C@H](CCCCN)NC(=O)[C@@H]2CCCN2C(=O)Cc2cccc3ccccc23)c1 [inhibitor 4, (2S,4S)-N-(2-(2-(2-((S)-6-amino-2-((S)-1-(2-(naphthalen-1-yl)acetyl)pyrrolidine-2-carboxamido)hexanamido)benzamido)ethoxy)-4-(4-methylthiazol-5-yl)benzyl)-4-hydroxy-1-((S)-3-methyl-2-(1-oxoisoindolin-2-yl)butanoyl)-pyrrolidine-2-carboxamide] | – | – | – | neither compound displayed an antiproliferative effect | No significant cytotoxicity | No significant cytotoxicity | NTMT1 level relative to DMSO control (NTMT1 [1]; HCT116, 50 μM, 24 h): unable to reduce NTMT1 levels; NTMT1 level relative to DMSO control (NTMT1 [2]; HT29, 50 μM, 24 h): unable to reduce NTMT1 levels
Cc1ncsc1-c1ccc(CNC(=O)[C@@H]2C[C@@H](O)CN2C(=O)[C@H](C(C)C)N2Cc3ccccc3C2=O)c(OCCNC(=O)c2ccccc2NC(=O)[C@H](CCCCN)NC(=O)[C@@H]2CCCN2C(=O)Cc2cccc3ccccc23)c1 [degrader 1, (2S,4R)-N-(2-(2-(2-((S)-6-amino-2-((S)-1-(2-(naphthalen-1-yl)acetyl)pyrrolidine-2-carboxamido)hexanamido)benzamido)ethoxy)-4-(4-methylthiazol-5-yl)benzyl)-4-hydroxy-1-((S)-3-methyl-2-(1-oxoisoindolin-2-yl)butanoyl)pyrrolidine-2-carbox amide] | – | 7.53 | 18.1 | neither compound displayed an antiproliferative effect | No significant cytotoxicity | No significant cytotoxicity | degradation of NTMT2 (NTMT2; HCT116, various concentrations): cannot induce degradation of NTMT2; degradation of NTMT2 (NTMT2; HT29, various concentrations): cannot induce degradation of NTMT2; CALR expression relative to inhibitor 4 (Western blot) (calreticulin (CALR)): ~ 1.4 fold; fluorescence of eGFP only (control plasmid) (eGFP): did not show obvious reduction of fluorescence; NTMT1 degradation after pre-treatment with proteasome inhibitor MG-132 (NTMT1 [1]; HCT116, 1 μM MG-132 for 2 h, then 50 μM compound 24 h): completely abolished; NTMT1 level (Western blot) (NTMT1 [1]; HCT116, 25 μM, 24 h): almost depleted; NTMT1 level within 24 h (NTMT1 [1]; HCT116, 50 μM, 24 h): almost completely depleted; onset of pronounced change of NTMT1 levels (NTMT1 [2]; HT29, 50 μM): not observed until 6 h; fluorescence of NTMT1-eGFP fusion protein [5]: most fluorescence signals were lost
NCCCC[C@H](NC(=O)[C@@H]1CCCN1C(=O)Cc1ccc(O)cc1)C(=O)N[C@@H](CCCN=C(N)N)C(N)=O [BM30] | – | – | – | – | – | – | selectivity toward NTMT1 and NTMT2 (NTMT1 and NTMT2): nonselective inhibitor
